Data: PubChem BioAssay AID775 (SRMLSC, 2007)
The campaign covered roughly 130,000 compounds. About 900 (0.69%) were called active. Only a selection was taken, and actives are over-represented in it overall. Unmarked numbers belong to inactive results.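 The calls were made as follows: active = inhibition above a set limit, placed 3 SD over the median of all compounds (cut at about 26% in these data); inactive = the rest.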

Experiment: rescue of nicotinamide-shortened yeast lifespan – S. cerevisiae, OD615, primary screen (AID 775);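 also: 0% = nicotinamide-treated wells and 100% = cells grown without nicotinamide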
Settings: S. cerevisiae growth with nicotinamide, at 10 µM, stronger effect = higher value, deaD strain in restrictive glucose medium
How it was run: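 System: DeaD-strain S. cerevisiae / Buffer or medium: CSMM-D, restrictive glucose (dextrose) synthetic minimal medium / Probe or stimulus: nicotinamide, 1.5 mM, co-present with compound / Compound: one concentration, 10 µM, DMSO 0.25% / Incubation: 48 h compound exposure at 30 °C, humidified / Technique: optical density (absorbance) at 615 nm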

**Q.** For `Cc1nc2ccccc2n1CC(=O)N/N=C/c1cccs1`, which inhibition of the nicotinamide effect is on record?
**A.** 2.27%

**Q.** Which inhibition of the nicotinamide effect does the source give for `CCOC(=O)c1c(NC(=O)Cn2nc(C(F)(F)F)cc2C)sc2c1CCC2` here?
**A.** -3.99%

**Q.** For `O=C(Cc1ccccc1)NNC1CC(=O)N(c2ccc(Br)cc2)C1=O` (stereo not drawn), which inhibition of the nicotinamide effect is on record?
**A.** -4.42%

**Q.** For `O=C(CN1C(=O)CCC1=O)Nc1ccc(S(=O)(=O)N2CCOCC2)cc1`, which inhibition of the nicotinamide effect is on record?
**A.** -14.7%

**Q.** For `COc1ccccc1NC(=O)CCCc1c[nH]c2ccccc12`, which inhibition of the nicotinamide effect is on record?
**A.** -7.92%

**Q.** With `COc1ccc(C(CC(=O)c2ccccc2)S(=O)(=O)c2ccccc2)cc1` (stereo not drawn) as the molecule, how does the inhibition of the nicotinamide effect read?
**A.** -1.04%

**Q.** Which inhibition of the nicotinamide effect does the source give for `Cc1nn(CC(=O)Nc2ccc(N(C)C)cc2)c(C)c1[N+](=O)[O-]` here?
**A.** -0.66%

**Q.** Which inhibition of the nicotinamide effect does the source give for `Cc1nc2c(C(=O)NCc3cccs3)cnn2c(C)c1Cc1ccc(F)cc1` here?
**A.** 7.32%

**Q.** With `CN(c1ccccc1)S(=O)(=O)c1cccc(NC(=O)Cc2c(F)cccc2Cl)c1` as the molecule, how does the inhibition of the nicotinamide effect read?
**A.** 1.53%

**Q.** With `COC(=O)c1ccc(NC(=O)Nc2ccc(C)cc2)cc1` as the molecule, how does the inhibition of the nicotinamide effect read?
**A.** -13.6%

**Q.** For `Cc1ccc2nc(-c3cccnc3)c(NC3CCCC3)n2c1`, which inhibition of the nicotinamide effect is on record?
**A.** -2.42%

**Q.** For `Cc1ccc(-c2nnc(SCC(=O)N/N=C/c3cccs3)n2-c2ccc(C)cc2)cc1`, which inhibition of the nicotinamide effect is on record?
**A.** -1.13%

**Q.** For `Cc1cc(/C=C(/C#N)C(=O)Nc2ccc(Cl)cc2)c(C)n1-c1cccnc1`, which inhibition of the nicotinamide effect is on record?
**A.** 0.59%

**Q.** For `CC12CN3CC(C)(CN(C1)C3c1ccc(Cl)cc1Cl)C2=O` (stereo not drawn), which inhibition of the nicotinamide effect is on record?
**A.** 30.1% (active)

**Q.** With `CC(C)(C)OC(=O)N/N=C/c1ccc(C(=O)O)cc1` as the molecule, how does the inhibition of the nicotinamide effect read?
**A.** -2.34%

**Q.** For `O=C(/C=C/Sc1ncn[nH]1)c1ccc(Cl)cc1`, which inhibition of the nicotinamide effect is on record?
**A.** 44.7% (active)

**Q.** Which inhibition of the nicotinamide effect does the source give for `S=C(Nc1cccc(Cl)c1)Nc1ccc2cn[nH]c2c1` here?
**A.** 32.1% (active)

**Q.** With `Cc1nccn1CC(=O)N/N=C/c1ccc(O)c(O)c1` as the molecule, how does the inhibition of the nicotinamide effect read?
**A.** 0.31%

**Q.** Which inhibition of the nicotinamide effect does the source give for `Cc1cc(=O)[nH]c(SCC(N)=O)c1C#N` here?
**A.** -13.6%

**Q.** With `Cc1cc(O)ccc1NC1=CC(=O)CC(C)(C)C1` as the molecule, how does the inhibition of the nicotinamide effect read?
**A.** 11.5%

**Q.** With `Cc1ccccc1C(OCCN(C)C)C1CCCCC1` (stereo not drawn) as the molecule, how does the inhibition of the nicotinamide effect read?
**A.** -0.42%

**Q.** For `Cc1nnc(-c2ccc(Oc3ccc(C)c(C)c3)c([N+](=O)[O-])c2)o1`, which inhibition of the nicotinamide effect is on record?
**A.** -6.06%

**Q.** Which inhibition of the nicotinamide effect does the source give for `O=C(NCCOCc1ccc(Cl)cc1)c1ncn[nH]1` here?
**A.** 1.27%

**Q.** With `CNC(=S)N1CCN(c2ccccn2)CC1` as the molecule, how does the inhibition of the nicotinamide effect read?
**A.** 1.57%

**Q.** Which inhibition of the nicotinamide effect does the source give for `CCOC(=O)c1c(NC(=O)C2(C)Cc3ccccc3C(=O)O2)sc2c1CCCC2` (stereo not drawn) here?
**A.** 1.18%

**Q.** For `CCOC(=O)C(C)Sc1nnc(CSc2nc3nc(C)cc(C)n3n2)o1` (stereo not drawn), which inhibition of the nicotinamide effect is on record?
**A.** -1.15%

**Q.** With `NC(=S)N/N=C/c1coc2cc(Cl)ccc2c1=O` as the molecule, how does the inhibition of the nicotinamide effect read?
**A.** 38.1% (active)

**Q.** With `CC1CN(S(=O)(=O)c2ccc(C(=O)Nc3sccc3C(N)=O)cc2)CC(C)O1` (stereo not drawn) as the molecule, how does the inhibition of the nicotinamide effect read?
**A.** 0.65%

**Q.** For `COc1ccc(/C=N/NC(=O)c2ccc(Cl)cc2)cc1COC(C)=O`, which inhibition of the nicotinamide effect is on record?
**A.** -4.25%

**Q.** Which inhibition of the nicotinamide effect does the source give for `CN(c1ccccc1)c1nc(N)c([N+](=O)[O-])c(NCc2ccco2)n1` here?
**A.** 8.11%

**Q.** For `O=c1nc2s/c(=C\c3ccco3)c(=O)n2nc1Cc1ccccc1`, which inhibition of the nicotinamide effect is on record?
**A.** 26.9% (active)

**Q.** With `CC(C)Cc1nn2c(=O)cc(O)nc2s1` as the molecule, how does the inhibition of the nicotinamide effect read?
**A.** 47.1% (active)

**Q.** For `CCN1CCN(C(c2cccnc2)c2cc(Cl)c3cccnc3c2O)CC1` (stereo not drawn), which inhibition of the nicotinamide effect is on record?
**A.** 30.4% (active)

**Q.** For `CCOc1ccccc1/C=c1\sc2nc(-c3ccco3)nn2c1=O`, which inhibition of the nicotinamide effect is on record?
**A.** 21.5%

**Q.** For `O=C(Cc1ccccc1)NCc1ccc(F)cc1`, which inhibition of the nicotinamide effect is on record?
**A.** -0.44%

**Q.** With `Cc1ccc(CC(=O)Nc2ccc(OC(F)F)c(Cl)c2)cc1C` as the molecule, how does the inhibition of the nicotinamide effect read?
**A.** 0.1%

**Q.** For `COc1ccc([C@H]2[C@H](C(C)=O)N3N=Cc4ccccc4C3C23C(=O)OC(C)(C)OC3=O)cc1` (stereo partly drawn), which inhibition of the nicotinamide effect is on record?
**A.** 30.5% (active)

**Q.** For `Cc1cccc(N2CCN(C(=O)c3cccc(S(=O)(=O)N4CCc5ccccc5C4)c3)CC2C)c1` (stereo not drawn), which inhibition of the nicotinamide effect is on record?
**A.** 9.33%

**Q.** For `CC1CC(C)CN(S(=O)(=O)c2cccc(C(=O)N3C(=O)c4cccc(N)c4C3=O)c2)C1` (stereo not drawn), which inhibition of the nicotinamide effect is on record?
**A.** 86.5% (active)

**Q.** For `COC(=O)/C(C#N)=C/c1occc1C`, which inhibition of the nicotinamide effect is on record?
**A.** -5.74%

**Q.** For `COC(=O)C1=NNC2(c3ccc(C)cc3)C(=O)N(c3cccc(C)c3C)C(=O)C12` (stereo not drawn), which inhibition of the nicotinamide effect is on record?
**A.** 14.3%

**Q.** For `CC(C)(C)c1ccc(C(=O)CSc2ncn[nH]2)cc1`, which inhibition of the nicotinamide effect is on record?
**A.** -10.2%

**Q.** Which inhibition of the nicotinamide effect does the source give for `N#CCSc1nc2ccccc2c(=O)n1-c1ccccc1` here?
**A.** -7.51%

**Q.** Which inhibition of the nicotinamide effect does the source give for `CSCc1ccc(C(=O)Nc2cc(C)cc(C)c2)cc1` here?
**A.** 1.95%

**Q.** Which inhibition of the nicotinamide effect does the source give for `S=C(NCCc1ccccc1)NCC1CCCO1` (stereo not drawn) here?
**A.** 1.76%

**Q.** With `COCC(C)N=CC1=C(O)CC(C)(C)CC1=O` (stereo not drawn) as the molecule, how does the inhibition of the nicotinamide effect read?
**A.** -1.64%

**Q.** For `Cn1c2ccccc2c(=O)c2c(=O)n(Cc3ccco3)c(COc3ccccc3)nc21`, which inhibition of the nicotinamide effect is on record?
**A.** 17.5%

**Q.** With `O=C(COC(=O)CCCNC(=O)c1ccc(Cl)cc1)Nc1cc(Cl)ccc1Cl` as the molecule, how does the inhibition of the nicotinamide effect read?
**A.** 5.47%

**Q.** With `CCn1nc(C(=O)OCC(=O)N2c3ccccc3CC2C)c2ccccc2c1=O` (stereo not drawn) as the molecule, how does the inhibition of the nicotinamide effect read?
**A.** -14.7%

**Q.** For `O=C1/C(=C\c2cccnc2)CN(Cc2ccccc2)C/C1=C\c1cccnc1`, which inhibition of the nicotinamide effect is on record?
**A.** 54.9% (active)

**Q.** For `Cc1cc(Cl)ccc1OCCCC(=O)NCc1ccncc1`, which inhibition of the nicotinamide effect is on record?
**A.** 1.85%

**Q.** With `CCCc1cc(=O)[nH]c(SCc2cc(=O)oc3c(C)c(C)ccc23)n1` as the molecule, how does the inhibition of the nicotinamide effect read?
**A.** 4.9%

**Q.** With `COc1cc(/C=N\NC(=O)c2nonc2N)c(OC)cc1Br` as the molecule, how does the inhibition of the nicotinamide effect read?
**A.** 5.5%

**Q.** With `CCC(NC(=O)c1ccccc1NC(=O)c1ccccc1)C(=O)NNC(=O)CSc1nc2ccccc2o1` (stereo not drawn) as the molecule, how does the inhibition of the nicotinamide effect read?
**A.** -3.91%

**Q.** With `Cc1ccc(S(=O)(=O)N(CC(=O)Nc2cccc([N+](=O)[O-])c2)Cc2ccc(Cl)cc2)cc1` as the molecule, how does the inhibition of the nicotinamide effect read?
**A.** -5.04%

**Q.** Which inhibition of the nicotinamide effect does the source give for `COC(=O)c1ccc(C(=O)OC)c(NC(=S)N2CCN(c3ccc(F)cc3)CC2)c1` here?
**A.** -4.39%

**Q.** Which inhibition of the nicotinamide effect does the source give for `CCCN1Cc2cccc(C(=O)NCc3ccccc3)c2C1=O` here?
**A.** -14.6%

**Q.** With `CC(C)Oc1c(Br)cc(Br)cc1/C=N/NC(N)=S` as the molecule, how does the inhibition of the nicotinamide effect read?
**A.** 0.87%

**Q.** Which inhibition of the nicotinamide effect does the source give for `O=C(CCCO)N/N=C/c1cc(Br)ccc1O` here?
**A.** 25%

**Q.** With `NS(=O)(=O)c1ccc(CNC(=O)c2ccc(Cl)cc2[N+](=O)[O-])cc1` as the molecule, how does the inhibition of the nicotinamide effect read?
**A.** 3.9%

**Q.** Which inhibition of the nicotinamide effect does the source give for `Cc1nnc(C)n1/N=C/c1ccc(C(C)C)cc1` here?
**A.** 1.31%

**Q.** Which inhibition of the nicotinamide effect does the source give for `COc1ccc(CC(=O)Nc2ccc3c(c2)CCC3)cc1S(=O)(=O)N1CCOCC1` here?
**A.** 61% (active)

**Q.** Which inhibition of the nicotinamide effect does the source give for `Cc1cc(Cl)ccc1NC(=S)NCCCN1CCCC1=O` here?
**A.** 3.7%
